Columns and labels:
B16F10 cells = test: cellular internalization in B16F10 cells; type: cell-based, mouse; settings: n = 3
Huh-7 cells = test: cellular uptake in Huh-7 cells; type: cell-based, human; settings: n = 3
Summary of the method: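 Huh-7 cells were seeded at 1×10^5 per well in DMEM/10% FBS. Radiolabeled tracer (740 KBq/1 mL medium) was added, with incubation at 37 or 4 °C for 5, 10, 20, 40, 60 and 80 min. Cells were washed three times with cold PBS and lysed in 0.5 M NaOH. Lysate radioactivity was gamma-counted.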

## NODAGA-Ahx-CWRLRWHSPLKGM-OH [[^64Cu]CM-3]
B16F10 cells
  in vitro cellular internalization: weaker binding
Huh-7 cells
  in vitro cellular internalization: weaker binding
